Screening data: PubChem, several laboratories
Lmaj promast – Leishmania major promastigote growth inhibition, primary screen. 200,000 tested, 9% active. inhibition, % at 10 µM. Leishmania major promastigotes, resazurin fluorescence viability; in the data active = inhibition above about 50%;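 also: promastigotes grown with compound for 44 hours at 28 °C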
Cl transport mod – KCC2 cotransporter modulators, thallium flux, primary screen, cell-based, HEK293 KCC2, FluoZin-2 fluorescence, MLSMR; Solute carrier family 12 member 5 (Homo sapiens), Q9H2X9; B-score of Tl+ flux slope (higher = more flux/activation; lower = inhibition) at 10 µM; KCC2 cells, thallium flux FluoZin-2 fluorescence; AID 1456, 2008; 190,000 tested, 2.2% active;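 active = thallium flux slope and its plate-corrected score both differing from the plate sample mean at a set confidence after two filtering rounds, in either direction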;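 also: slope of fluorescence scaled to starting intensity during 10 to 20 s after thallium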
Diaph inh CS – diaphorase inhibitors and chemical oxidizers, primary screen, counter-screen for diaphorase-coupled primary assays, biochemical, uHTS, resorufin fluorescence. 190,000 tested, 0.69% active. diaphorase resazurin-to-resorufin fluorescence, NADH, 16 min; bacterial (C. kluyveri) enzyme, not human. inhibition, % at 20 µM;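 active = primary screen inhibition at 20 µM above a set limit, cut at about 50% in these data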;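 also: plate controls were DMSO with full reaction for no effect and wells lacking NADH for full effect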
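Assay system: diaphorase enzyme from Clostridium kluyveri; Input: enzyme working solution with 0.14 U/mL diaphorase; Timing: 16 min at room temperature; Technique: resorufin fluorescence, excitation 544 nm, emission 590 nm; Benchmarks: positive control minus NADH, DMSO neutral control.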
ROMK mod – ROMK potassium channel modulators, primary screen, cell-based, thallium flux, MLSMR library; Tet-inducible ROMK, thallium flux fluorescence; actives lie on both sides; B-score at 10 µM; 130,000 tested, 2% active;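 active = signal ratio slope over the read window, or its plate-corrected B-score, at least 3 SD from the plate mean, either direction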;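 also: B-score of the F/F0 ratio slope over 7 to 12 s after thallium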
Target sequence (P48048 whole entry, looked up): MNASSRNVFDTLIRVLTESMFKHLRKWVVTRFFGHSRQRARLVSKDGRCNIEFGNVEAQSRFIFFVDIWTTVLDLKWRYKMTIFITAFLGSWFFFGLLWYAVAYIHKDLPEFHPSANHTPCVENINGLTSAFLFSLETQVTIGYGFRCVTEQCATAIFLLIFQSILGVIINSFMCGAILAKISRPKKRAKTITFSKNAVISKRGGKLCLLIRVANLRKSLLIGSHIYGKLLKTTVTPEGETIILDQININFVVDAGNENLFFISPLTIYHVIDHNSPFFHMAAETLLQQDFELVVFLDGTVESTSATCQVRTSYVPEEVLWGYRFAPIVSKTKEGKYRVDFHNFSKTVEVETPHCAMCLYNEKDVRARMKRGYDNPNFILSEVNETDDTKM
WT yeast gro inh – growth inhibition of WT strain, primary screen, mitochondrial fusion inhibitor project, WT and mutant strains, chemical genetic; 190,000 tested, 2.1% active; mitochondrial fusion phenotypic screen; inhibition, % at 10 µM; in the data active = inhibition above about 58%; tested in S. cerevisiae
Diaph act CS – compounds boosting diaphorase resazurin reduction – biochemical, uHTS, resorufin fluorescence, counter-screen for diaphorase-coupled primary assays, primary screen; Diaphorase/resazurin coupled assay, 16 min; stronger effect = higher value; 1 = vehicle wells, 0 = NADH-free wells; 190,000 tested, 0.005% active; activation factor at 20 µM;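 active = diaphorase activity raised at least twofold by the compound at 20 µM; inactive = activation factor below 2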
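Material: bacterial diaphorase enzyme (C. kluyveri); amount: enzyme 0.07 U/mL final; reagent: NADH substrate 0.114 mM plus resazurin dye 0.1 mM, final; doses: single compound dose of 20 µM, 1% DMSO final; timing: 16 min enzyme reaction, ambient temperature; measured by: fluorescence of resorufin, 544 nm excitation, 590 nm emission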
* marks the source's active call; other numbers are inactive results; x = not tested or not shown. Only some compounds are listed: those with a hit (about 12% of all), similar ones and a draw of the others.

SMILES | Lmaj promast | Cl transport mod | Diaph inh CS | ROMK mod | WT yeast gro inh | Diaph act CS
CC(C)Cn1c(C(C)C)nc([N+](=O)[O-])c1S(=O)(=O)c1ccc(F)cc1 | 96* | x | 4 | x | 0 | 1
CCOc1ccc(OCCn2nnc3ccccc3c2=O)cc1 | -3 | 0.5 | 14 | x | -9 | 0.9
CC1Nc2nc(N(C)C)[nH]c(=O)c2NC1C (stereo not drawn) | -3 | 0.22 | 7 | -0.58 | 0 | 0.9
O=C(Cn1c(C(=O)N2CCN(C3CCCC3)CC2)cc2sccc21)c1ccccc1 | 93* | 0.18 | 6 | x | 0 | 0.9
Cc1c(Cl)cccc1NC(=S)NCCc1ccc(C(F)(F)F)cc1 | 31 | -0.052 | 12 | -0.31 | 81* | 0.9
O=C(c1ccccc1NS(=O)(=O)c1ccc(Br)s1)N1CCOCC1 | -7 | -0.67 | 1 | x | -3 | 1
CCOc1ccc(-c2nc(CSCC(=O)NC3CCCc4ccccc43)c(C)o2)cc1 (stereo not drawn) | 4 | -0.24 | 24 | -0.18 | 16 | 0.8
O=C(NC(=S)Nc1ccc(N2CCOCC2)c(Cl)c1)c1cncc(Br)c1 | 82* | 11* | 13 | 0.66 | 42 | 0.9
O=C(c1ccco1)N1CCN(C(c2cccs2)c2nnnn2C2CCCCC2)CC1 (stereo not drawn) | 60* | x | 4 | 0.12 | 23 | 1
CCOC(=O)C1=C(CNCc2ccc(C)cc2)NC(=O)NC1c1cc(C)ccc1C (stereo not drawn) | 100* | x | 19 | -2.1 | 25 | 0.8
CCc1nnc(NC(=O)c2ccc(S(=O)(=O)N3CCCc4ccccc43)cc2)o1 | 99* | x | 10 | -0.16 | 70* | 0.9
O=C(Oc1cccc2cccnc12)c1cccc(N2C(=O)C3C4CCC(C4)C3C2=O)c1 (stereo not drawn) | 97* | 0.11 | 9 | 0.56 | 0 | 0.9
COc1ccc(N=c2cc(-c3ccc(O)cc3)oc3ccccc23)cc1 | 81* | -0.2 | 16 | x | 25 | 0.8
COc1cccc(N2CC(=O)N(NC(=O)CSc3nc(C)cc(C)c3C#N)CC2=O)c1 | -1 | 0.81 | 7 | 0.055 | 3 | 0.9
COCC(=O)Nc1cc(=O)n(C)c(=O)n1C | -6 | -1.2 | -16 | x | -5 | 1.2
COc1ccccc1C(=O)N(CCC1CCCN1C)c1nc2ccccc2s1 (stereo not drawn) | 100* | -0.05 | -6 | -0.96 | 4 | 1.1
Cc1ccc(-c2nnc(Nc3ccc(C(=O)N(C)C)cc3)c3ccccc23)cc1S(=O)(=O)NCC1CCCO1 (stereo not drawn) | -6 | 1.9 | 7 | 0.086 | -13 | 0.9
CCOC(=O)N1CCC(n2c(SCC(=O)NCCc3ccc(S(N)(=O)=O)cc3)nc3ccccc3c2=O)CC1 | 23 | 0.14 | -5 | -0.29 | -1 | 1.1
N#CCCN(Cc1ccccc1)C(=S)Nc1ccccc1 | 52* | 0.4 | 13 | -0.62 | -11 | 0.9
CC(/C=C1\SC(=O)N(CC(=O)Nc2cccc(O)c2)C1=O)=C\c1ccccc1 | 21 | x | 26 | x | 52 | 0.7
COC(=O)C1CCC(C)(C(=O)Nc2ccccc2)C1(C)C (stereo not drawn) | -7 | -0.038 | 13 | -0.066 | 7 | 0.9
Cc1cccc(Oc2ncc(-c3ccc(Cl)cc3)cn2)c1 | -4 | -0.34 | 13 | x | -63 | 0.9
CC(C)CC(=O)N1CCN(CC2CC=CCC2)CC1 (stereo not drawn) | 27 | 0.48 | 25 | -0.23 | -9 | 0.8
COc1ccc(C(=O)C[n+]2ccc3c(c2)nc(-c2ccccc2)n3C)cc1 | 68* | 0 | 12 | x | 18 | 0.9
CCOC(=O)c1cn(-c2nc(-c3ccc(Cl)cc3)cs2)c2c(F)c(N3CC(C)OC(C)C3)c(F)cc2c1=O (stereo not drawn) | 8 | 0.077 | 1 | 0.44 | 15 | 1
Cc1sc2nc(SCC(=O)N(C)C)[nH]c(=O)c2c1C | -1 | -0.59 | 22 | -0.039 | 21 | 0.8
COc1ccccc1NC(=S)N1CCn2cccc2C1c1cccnc1 (stereo not drawn) | 78* | 1 | 3 | 1.5 | 0 | 1
O=C(/C=C/c1ccccc1[N+](=O)[O-])OCC(=O)c1ccccc1 | -4 | -3 | -7 | -0.0015 | -8 | 1.1
